The source made the active and inactive calls. The calls are words filed in the database; no cut-off is given here.

In general, EC50 refers to the concentration needed to bring the measured effect to its halfway point. A word on the IC50: it is the concentration that inhibits the measured activity by half. In general, EC90 refers to the point of the concentration-response curve where the effect stands at 90%.

In assay [1] the test system is Human betaherpesvirus 5. Kind of assay: Antiviral activity against human cytomegalovirus AD169 infected in human HFF assessed as inhibition of plaque formation by plaque reduction assay. The assay is classed as functional, organism-based. As to conditions: Human betaherpesvirus 5, AD169. The essentials:
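Plaque reduction against AD169 in HFF. EC50 is the concentration giving 50% inhibition of plaque formation, reported as mean ± SD of at least three independent experiments run in duplicate.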
A general note: Plaque reduction counts the foci of infection that form in a cell layer.

A short description of assay [2]: Selectivity index, ratio of CC50 for human HFF to EC50 for human cytomegalovirus AD169. In outline: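 Selectivity index is CC50 from the HFF MTT assay divided by EC50 from the AD169 plaque reduction assay in HFF.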
Assay [3] in a line: Inhibition of human cytomegalovirus DNA polymerase catalytic subunit UL54 assessed as incorporation of [3H]dTTP. On the set-up: species or system Human betaherpesvirus 5. In outline: (§1)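 Filter-based assay with purified baculovirus-expressed UL54 catalytic subunit, alone or with UL44 accessory subunit. Incorporation of [3H]dTTP into poly(dA)-oligo(dT)12-18 template-primer was measured across serial compound dilutions, with FOS as control. Means ± standard deviations from four independent experiments.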

The nature of assay [4]: Inhibition of human cytomegalovirus DNA polymerase catalytic subunit UL54/UL44 assessed as incorporation of [3H]dTTP. On the set-up: species or system Human betaherpesvirus 5. In outline: as §1
The test system of assay [5] is Human betaherpesvirus 5. Kind of assay: Antiviral activity against human cytomegalovirus AD169 infected in human HFF assessed as virus yield reduction. Type of assay: functional, organism-based. As to conditions: Human betaherpesvirus 5, AD169.
For assay [6], the system named is Human betaherpesvirus 5. In words: Antiviral activity against 1 MOI human cytomegalovirus AD169 infected in human HFF assessed as virus yield reduction by yield reduction assay. Type of assay: functional, organism-based. As to conditions: Human betaherpesvirus 5, AD169.
The subject of assay [7] is Human betaherpesvirus 5. In words: Antiviral activity against 0.1 MOI human cytomegalovirus AD169 infected in human HFF assessed as inhibition of immediate early phase UL122 mRNA expression after 16 hrs by RT-PCR analysis. The assay is classed as functional, organism-based. The essentials: (§2)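 HFF seeded at 6×10^5 per well, infected with AD169 at MOI 0.1 PFU/cell, then given 50 µM drug or 0.2% DMSO. ActD 5 µg/ml, CHX 75 µg/ml and FOS 750 µM served as IE, E and L transcription controls. Total RNA was taken at 16 and 48 h p.i.; 1 µg was reverse-transcribed with random hexamers and MuLV RT. PCR used UL122/UL123 (IE), UL54/UL84 (E) and UL55/UL75 (L) primers with a β-actin control, and products were read on ethidium bromide agarose gels.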

Assay [8] concerns Human betaherpesvirus 5. In words: Antiviral activity against 0.1 MOI human cytomegalovirus AD169 infected in human HFF assessed as inhibition of immediate early phase UL123 mRNA expression after 16 hrs by RT-PCR analysis. Type of assay: functional, organism-based. In outline: as §2
Assay [9] concerns Human betaherpesvirus 5. In words: Antiviral activity against 0.1 MOI human cytomegalovirus AD169 infected in human HFF assessed as inhibition of immediate early phase P72 protein expression after 24 hrs by Western blot analysis. The assay is classed as functional, organism-based. The essentials:
(§3)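 HFF infected with HCMV AD169 at MOI 0.1 PFU/cell, treated with 50 µM compound or 0.2% DMSO. ActD 5 µg/ml, CHX 75 µg/ml and FOS 750 µM served as controls. Harvests at 24, 48 and 72 h p.i. were lysed in NP-40 buffer, then SDS-PAGE and PVDF blotting. Probes were anti-IE1/IE2 (p72/p86) MAb or anti-UL55, then HRP secondary and ECL. β-actin reprobe was the internal control.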
(In general: In western blotting, separated proteins are transferred to a membrane and probed.)

For assay [10], the system named is Human betaherpesvirus 5. In words: Antiviral activity against 0.1 MOI human cytomegalovirus AD169 infected in human HFF assessed as inhibition of immediate early phase P86 protein expression after 24 hrs by Western blot analysis. The assay is classed as functional, organism-based. In outline: as §3
In assay [11] the test system is Human betaherpesvirus 5. In words: Antiviral activity against 0.1 MOI human cytomegalovirus AD169 infected in human HFF assessed as inhibition of late phase UL55 protein expression after 72 hrs of infection by Western blot analysis. The assay is classed as functional, organism-based. The essentials:
as §3

Assay [12] deals with Human betaherpesvirus 5. Kind of assay: Antiviral activity against 0.1 MOI human cytomegalovirus AD169 infected in human U373-MG cells expressing UL54-EGFP reporter assessed as inhibition of EGFP expression after 48 hrs of infection by confocal fluorescence microscopy. The assay is classed as functional, organism-based. As to conditions: U-373MG ATCC. In outline: (§4)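 Stable U373-MG reporter cells were seeded on coverslips at 3×10^5 per well and infected with AD169 at MOI 0.1 or 0.5. They were then treated with 50 µM drug, 5 µM fomivirsen (also given 1 h before and during infection) or 0.2% DMSO. At 48 h p.i. cells were fixed in 4% paraformaldehyde for 15 min, and EGFP-positive cells were counted by confocal microscopy at 20×.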

For assay [13], the system named is Human betaherpesvirus 5. In words: Antiviral activity against 0.1 MOI human cytomegalovirus AD169 infected in human U373-MG cells expressing UL112/113-EGFP reporter assessed as inhibition of EGFP expression after 48 hrs of infection by confocal fluorescence microscopy. Type of assay: functional, organism-based. As to conditions: U-373MG ATCC. The essentials: as §4

In assay [14] the test system is Human betaherpesvirus 5. In words: Antiviral activity against 0.5 MOI human cytomegalovirus AD169 infected in human U373-MG cells expressing UL54-EGFP reporter assessed as inhibition of EGFP expression after 48 hrs of infection by confocal fluorescence microscopy. Type of assay: functional, organism-based. As to conditions: U-373MG ATCC. The essentials: as §4
The subject of assay [15] is Human betaherpesvirus 5. In words: Antiviral activity against 0.5 MOI human cytomegalovirus AD169 infected in human U373-MG cells expressing UL112/113-EGFP reporter assessed as inhibition of EGFP expression after 48 hrs of infection by confocal fluorescence microscopy. Type of assay: functional, organism-based. As to conditions: U-373MG ATCC. The essentials: as §4

The subject of assay [16] is Human betaherpesvirus 5. In words: Antiviral activity against 0.1 MOI human cytomegalovirus AD169 infected in human HFF assessed as virus yield reduction by yield reduction assay. The assay is classed as functional, organism-based. As to conditions: Human betaherpesvirus 5, AD169.
Assay [17] relates to Human betaherpesvirus 5. Kind of assay: Antiviral activity against 0.01 MOI human cytomegalovirus AD169 infected in human HFF assessed as virus yield reduction by yield reduction assay. The assay is classed as functional, organism-based. As to conditions: Human betaherpesvirus 5, AD169.
The subject of assay [18] is Human betaherpesvirus 5. In words: Antiviral activity against human cytomegalovirus AD169 in human HFF assessed as reduction of viral attachment to fibroblast at 4 degC. Type of assay: functional, organism-based. The essentials: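 Prechilled HFF monolayers received 100 PFU AD169 together with graded compound or heparin control for 2 or 4 h at 4°C. Cells were washed with cold PBS, overlaid with compound-free 0.6% methylcellulose medium and kept 10 days at 37°C. Plaques were stained with crystal violet and counted. Three experiments were run in duplicate; mean ± SD.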

Assay [19] has as its system Human betaherpesvirus 5. In words: Antiviral activity against human cytomegalovirus AD169 in human HFF assessed as reduction of viral entry into fibroblast after 2 hrs at 37 degC. As to conditions: Human betaherpesvirus 5, AD169, 2 h.
Assay [20] has as its system Human betaherpesvirus 5. In words: Antiviral activity against 1 MOI human cytomegalovirus AD169 infected in human HFF assessed as inhibition of viral replication up to 30 hrs post infection.
Assay [21] concerns Human betaherpesvirus 5. Kind of assay: Antiviral activity against 0.1 MOI human cytomegalovirus AD169 infected in human HFF assessed as inhibition of early phase UL54 mRNA expression after 16 hrs by RT-PCR analysis.
Assay [22] has as its system Human betaherpesvirus 5. Kind of assay: Antiviral activity against 0.1 MOI human cytomegalovirus AD169 infected in human HFF assessed as inhibition of early phase UL84 mRNA expression after 16 hrs by RT-PCR analysis.
The test system of assay [23] is Human betaherpesvirus 5. Kind of assay: Antiviral activity against 0.1 MOI human cytomegalovirus AD169 infected in human cells expressing UL54-EGFP reporter assessed as inhibition of IE2 transactivating activity after 48 hrs of infection by confocal fluorescence microscopy.
For assay [24], the system named is Human betaherpesvirus 5. Kind of assay: Antiviral activity against 0.1 MOI human cytomegalovirus AD169 infected in human cells expressing UL112/113-EGFP reporter assessed as inhibition of IE2 transactivating activity after 48 hrs of infection by confocal fluorescence microscopy.

On to `Nc1cc2c(=O)c(C(=O)O)cn(C3CC3)c2cc1N1CCN(c2ccccn2)CC1`, for which the EC50 with Human betaherpesvirus 5 [1] was 0.9 µM; in the assay on Human betaherpesvirus 5 [5], 8.6 µM; with Human betaherpesvirus 5 [19], more than 25 µM. In addition, the “Selectivity Index” value in [2] is 479. Moreover, the IC50 in [3] and in assay [4] was more than 100 µM throughout. The EC90 amounted to 51.9 µM in the assay on Human betaherpesvirus 5 [6], 34.7 µM in the assay on Human betaherpesvirus 5 [16] and 8.5 µM in the assay with Human betaherpesvirus 5 [17]. Also, the inhibition result with Human betaherpesvirus 5 [7], in the assay with Human betaherpesvirus 5 [8], with Human betaherpesvirus 5 [9] and in the assay on Human betaherpesvirus 5 [10] was “inactive” throughout. In addition, the inhibition result with Human betaherpesvirus 5 [11], in the assay on Human betaherpesvirus 5 [12], in the assay with Human betaherpesvirus 5 [13], in the assay with Human betaherpesvirus 5 [14], with Human betaherpesvirus 5 [15] and with Human betaherpesvirus 5 [21] was “Active” throughout. Also, the inhibition entry with Human betaherpesvirus 5 [22], in the assay with Human betaherpesvirus 5 [23] and in the assay with Human betaherpesvirus 5 [24] was “Active” in each case. Also, the outcome in the assay on Human betaherpesvirus 5 [18] was inactive. Also, the result with Human betaherpesvirus 5 [20] was Active.

(Values after ChEMBL document CHEMBL1255448, “The 6-aminoquinolone WC5 inhibits human cytomegalovirus replication at an early stage by interfering with the transactivating activity of viral immediate-early 2 protein” (Antimicrob Agents Chemother, 2010).)
